Three compounds from article PMC12265513 (bioRxiv, 2025) can be followed below.

The test system of one experiment is BRAF-RBD. Put plainly: Intact MS counter screen. The class given is binding. The conditions noted are these: deconvoluted MS. In outline:
(§1)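 Dual screen: NEDD9-SH3 (1-64) and BRAF-RBD, each at 1 μM, were mixed in one reaction with 100 μM covalent fragment. Controls were 100 μM iodoacetamide or 1% DMSO. Buffer was 50 mM HEPES pH 7.4, 100 mM NaCl, 4 h at 21°C. Reactions were quenched to 0.2% formic acid and read by RapidFire QTOF MS. Hits formed a single adduct on NEDD9-SH3 at least two-fold greater than on BRAF-RBD.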
(Counterscreens check selectivity or assay interference.)

In another experiment the test system is NEDD9-SH3 (1-64). Put plainly: Intact protein mass spectrometry, covalent modification of the SH3 domain. The class given is binding. The conditions noted are these: intact MS and 2-D NMR. In a few lines: as §1
In experiment [1] the target is GST-fused construct of the NEDD9-SH3 domain (Homo sapiens, UniProt Q14511). Put plainly: Fluorescence polarization, direct binding of FITC-labeled pep01 probe. On the technique in general: Polarisation of emitted light reports the rotation of a fluorescent probe.
Another experiment relates to NEDD9. Put plainly: NEDD9 immunoblot in HPAECs. Type of experiment: cell-based, human. The conditions noted are these: 50-200 μM for 30-120 min, basal conditions, vs vehicle, n=3. In a few lines:
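Confluent HPAECs in EBM-2 medium received test compound from a 10 mM DMSO stock, with DMSO as vehicle, for 30, 60 or 120 min. Lysates were immunoblotted with anti-NEDD9 (1:1000) overnight at 4°C, then peroxidase secondary and ECL detection.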
A general note: Immunoblotting shows a protein as a band on a membrane.

The test system of a further experiment is HPAECs. Put plainly: Anti-collagen III immunofluorescence in HPAECs. The class given is cell-based, human. As to conditions: 24 hr, n=3. In a few lines:
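HPAECs grown on glass chamber slides were exposed to test compound for 24 hr. They were then fixed in 4% formalin in PBS and blocked with 10% goat albumin in PBS for 1 hr at room temperature. Primary antibody (1:100) was applied overnight at 4°C. Collagen III deposition and NEDD9-positive cells were scored by immunofluorescence.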

A further experiment has as its system NEDD9-SMAD3 complex. Put plainly: NEDD9-SMAD3 complex formation. The conditions noted are these: H2O2 (500 μM) for 20 min, n=3. Type of experiment: cell-based, human. In outline: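 HPAECs were treated with 500 μM H2O2 for 20 min with or without test compound. The complex was measured two ways. One was anti-NEDD9 immunoprecipitation followed by anti-SMAD3 immunoblot. The other was proximity ligation with mouse anti-NEDD9 and rabbit anti-SMAD3, normalised to total NEDD9 expression. n=3.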

Structures are written as SMILES. Peptide text beside a SMILES is read from it. * marks the point of attachment. FITC = O=C1OC2(c3ccc(O)cc3Oc3cc(O)ccc32)c2ccc(NC(=S)*)cc21; Ahx = NCCCCCC(=O)O

In the case of `C[C@@H]1CCN(C(=O)CCl)[C@@H](C(N)=O)C1` [Fragment 2, (2R,4R)-1-(2-chloroacetyl)-4-methylpiperridine-2-carboxamide], in the experiment with BRAF-RBD, the BRAF-RBD modification result is on record as “did not show BRAF-RBD modification”. Moreover, the “adduct formation to NEDD9-SH3” value in the experiment with NEDD9-SH3 (1-64) was “dose- and time-dependent increase in adduct formation”.
For orientation: Kd means a measure of binding affinity in units of concentration. Read a low Kd as higher affinity. Turning to `C[C@H](NC(=O)[C@H](CCC(=O)O)NC(=O)[C@H](CC(=O)O)NC(=O)CCCCCNC(=S)Nc1ccc2c(c1)C(=O)OC21c2ccc(O)cc2Oc2cc(O)ccc21)C(=O)N1CCC[C@H]1C(=O)N1CCC[C@H]1C(=O)N[C@@H](CCCCN)C(=O)N1CCC[C@H]1C(=O)N[C@@H](CO)C(=O)N[C@@H](CCCNC(=N)N)C(=O)N1CCC[C@H]1C(=O)NCC(=O)N[C@@H](Cc1ccc(O)cc1)C(=O)N1CCC[C@H]1C(=O)N[C@@H](CO)C(N)=O` [FITCylated pep01] ({FITC-Ahx}-DEAPPKPSRPGYPS-NH2), the Kd in experiment [1] came out at 4 µM.
On to `C=CC(=O)Nc1cc(C(F)(F)F)cc(C(F)(F)F)c1` [Fragment 1, N-[3,5-Bis(trifluoromethyl)phenyl] acrylamide], for which the “NEDD9 protein quantity by immunoblot” value with NEDD9 is “decreased NEDD9 protein quantity”. Moreover, in the experiment on HPAECs, the “fibrosis in cellulo by anti-collagen III immunofluorescence” value is on record as “decreased fibrosis”. In the experiment with NEDD9-SMAD3 complex, the NEDD9-SMAD3 complex formation result is recorded as “restored NEDD9-SMAD3 complex formation”.
